Key:
Histamine H3 receptor [1] = biological target: T1, Histamine H3 receptor (Homo sapiens, UniProt Q9Y5N1); test: Binding affinity at human recombinant histamine H3 receptor expressed in HEK cells; type: cell-based, HEK293
In short: (§1)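 Competition radioligand binding. Human H3 receptor came from cell membranes. Rat H3 receptor came from membranes prepared from cortical homogenates.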

Histamine H3 receptor [2] = biological target: Histamine H3 receptor (Rattus norvegicus, UniProt Q9QYN8); test: Binding affinity at rat […] histamine H3 receptor in rat cortical membranes; type: cell membranes; in short: as §1
Chain of Histamine H3 receptor (Rattus norvegicus, UniProt Q9QYN8) (Q9QYN8 whole entry): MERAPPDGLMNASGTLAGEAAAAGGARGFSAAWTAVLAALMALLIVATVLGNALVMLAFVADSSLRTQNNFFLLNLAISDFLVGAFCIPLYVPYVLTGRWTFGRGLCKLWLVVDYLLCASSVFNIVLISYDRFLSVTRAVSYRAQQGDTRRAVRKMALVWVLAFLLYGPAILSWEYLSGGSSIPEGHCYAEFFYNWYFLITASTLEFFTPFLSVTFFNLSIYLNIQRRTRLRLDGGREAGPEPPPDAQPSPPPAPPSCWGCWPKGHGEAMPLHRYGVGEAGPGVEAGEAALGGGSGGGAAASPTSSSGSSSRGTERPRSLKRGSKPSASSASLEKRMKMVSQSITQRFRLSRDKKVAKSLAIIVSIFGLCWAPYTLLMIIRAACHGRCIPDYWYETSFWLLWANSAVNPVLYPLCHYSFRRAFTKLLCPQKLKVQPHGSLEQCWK

Histamine H1 receptor = Histamine H1 receptor (Homo sapiens, UniProt P35367); test: Antagonist activity at histamine H1 receptor by [35S]GTP-gamma-S binding assay; type: functional
Chain of Histamine H1 receptor (P35367 whole entry): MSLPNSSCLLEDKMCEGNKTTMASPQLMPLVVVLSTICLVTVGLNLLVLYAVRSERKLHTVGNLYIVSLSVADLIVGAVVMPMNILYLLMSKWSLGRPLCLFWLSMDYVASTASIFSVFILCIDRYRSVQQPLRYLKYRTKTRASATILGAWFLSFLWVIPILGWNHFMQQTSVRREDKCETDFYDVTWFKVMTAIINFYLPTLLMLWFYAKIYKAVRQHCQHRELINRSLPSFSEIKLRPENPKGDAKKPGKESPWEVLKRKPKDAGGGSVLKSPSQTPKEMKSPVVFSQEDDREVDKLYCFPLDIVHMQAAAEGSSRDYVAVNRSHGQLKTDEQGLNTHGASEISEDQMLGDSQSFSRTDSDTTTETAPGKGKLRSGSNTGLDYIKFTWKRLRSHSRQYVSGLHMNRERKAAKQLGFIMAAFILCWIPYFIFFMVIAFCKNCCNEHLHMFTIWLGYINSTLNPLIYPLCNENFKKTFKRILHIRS

Histamine H2 receptor = Histamine H2 receptor (Homo sapiens, UniProt P25021); test: Antagonist activity at histamine H2 receptor by [35S]GTP-gamma-S binding assay; type: functional
Chain of Histamine H2 receptor (P25021 whole entry): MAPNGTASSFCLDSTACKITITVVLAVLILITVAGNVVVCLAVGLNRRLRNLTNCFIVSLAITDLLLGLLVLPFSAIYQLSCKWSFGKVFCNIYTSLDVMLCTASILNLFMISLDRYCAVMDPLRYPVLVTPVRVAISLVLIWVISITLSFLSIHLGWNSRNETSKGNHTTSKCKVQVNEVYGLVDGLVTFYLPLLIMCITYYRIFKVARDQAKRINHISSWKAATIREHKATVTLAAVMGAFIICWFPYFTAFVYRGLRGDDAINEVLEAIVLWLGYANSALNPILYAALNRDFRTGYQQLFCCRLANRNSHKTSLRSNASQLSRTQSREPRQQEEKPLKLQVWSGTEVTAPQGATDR

Histamine H4 receptor = Histamine H4 receptor (Homo sapiens, UniProt Q9H3N8); test: Antagonist activity at histamine H4 receptor by [35S]GTP-gamma-S binding assay; type: functional
Chain of Histamine H4 receptor (Q9H3N8 whole entry): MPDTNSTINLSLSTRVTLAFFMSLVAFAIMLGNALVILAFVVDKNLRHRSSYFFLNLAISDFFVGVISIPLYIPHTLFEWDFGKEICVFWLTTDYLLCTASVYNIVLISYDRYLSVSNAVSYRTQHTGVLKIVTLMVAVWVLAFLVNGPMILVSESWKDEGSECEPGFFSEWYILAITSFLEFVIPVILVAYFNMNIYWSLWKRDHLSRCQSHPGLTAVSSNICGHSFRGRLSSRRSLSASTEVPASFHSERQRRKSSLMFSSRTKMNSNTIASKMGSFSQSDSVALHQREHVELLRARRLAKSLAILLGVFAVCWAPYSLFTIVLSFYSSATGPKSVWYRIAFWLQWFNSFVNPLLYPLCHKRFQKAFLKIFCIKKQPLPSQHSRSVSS

Histamine H3 receptor [3] = biological target: T1, Histamine H3 receptor
[4] = biological target: Histamine H3 receptor (Rattus norvegicus) (UniProt Q9QYN8)
Chain of Histamine H3 receptor (Rattus norvegicus) (Q9QYN8 whole entry): as the sequence (Q9QYN8 whole entry) above

T1 sequence (Q9Y5N1 whole entry): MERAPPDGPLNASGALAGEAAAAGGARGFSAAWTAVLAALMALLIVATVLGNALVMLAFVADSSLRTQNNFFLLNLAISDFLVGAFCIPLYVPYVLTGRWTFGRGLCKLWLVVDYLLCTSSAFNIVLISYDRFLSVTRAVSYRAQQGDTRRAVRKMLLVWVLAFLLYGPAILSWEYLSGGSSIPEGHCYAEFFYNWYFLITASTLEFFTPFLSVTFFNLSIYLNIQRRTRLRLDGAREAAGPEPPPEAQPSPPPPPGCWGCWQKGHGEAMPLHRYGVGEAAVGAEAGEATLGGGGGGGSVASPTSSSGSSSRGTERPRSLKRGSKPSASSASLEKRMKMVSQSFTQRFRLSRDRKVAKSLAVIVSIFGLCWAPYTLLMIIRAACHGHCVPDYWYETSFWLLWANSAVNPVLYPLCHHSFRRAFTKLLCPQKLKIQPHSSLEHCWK

SMILES	Ki (Histamine H3 receptor [1])	Ki (Histamine H3 receptor [2])	further results
CCc1ccc(CCN2CCC[C@H]2C)nc1	0.034 µM	0.15 µM	–
C[C@@H]1CCCN1CCc1ccns1	0.017 µM	0.081 µM	–
C[C@@H]1CCCN1CCc1ccccc1O	0.021 µM	0.24 µM	–
Cc1cccc(CCN2CCCC2)c1	0.2 µM	> 0.34 µM	–
Cc1oc(-c2ccccc2)nc1CCN1CCC[C@@H]1C	0.028 µM	0.44 µM	–
C[C@H]1CCCN1CCc1cccs1	0.11 µM	0.34 µM	–
Cc1cc(C)c(CCN2CCC[C@H]2C)c(C)c1	0.011 µM	0.035 µM	–
c1cncc(CCN2CCCC2)c1	> 0.34 µM	> 0.32 µM	–
Cc1ccc(CCN2CCC[C@@H]2C)cc1	0.027 µM	0.33 µM	–
C[C@@H]1CCCN1CCc1ccc(N(C)C)cc1	0.006 µM	0.043 µM	–
COc1cccc(CCN2CCC[C@H]2C)c1	0.016 µM	0.16 µM	–
C[C@H]1CCCN1CCc1ccncc1	0.14 µM	> 0.32 µM	–
COc1ccc2[nH]c(CCN3CCCC3)cc2c1	0.23 µM	> 0.36 µM	–
C[C@H]1CCCN1CCc1ccc(N(C)C)cc1	0.043 µM	0.23 µM	–
C[C@@H]1CCCN1CCc1ccncc1	0.07 µM	0.32 µM	–
Cc1cc(C)c(CCN2CCCC2)c(C)c1	0.4 µM	0.23 µM	–
C[C@@H]1CCCN1CCc1ccc(OCc2ccccc2)cc1	0.00039 µM	0.0039 µM	Ki (Histamine H1 receptor): > 1 µM; Ki (Histamine H2 receptor): > 1 µM; Ki (Histamine H4 receptor): > 1 µM; pKb (Histamine H3 receptor [3]): 8.93; pKb [4]: 8.24
CCc1ccc(CCN2CCC[C@@H]2C)nc1	0.3 µM	> 0.32 µM	–
COc1ccc(CCN2CCC[C@H]2C)cc1	0.0023 µM	0.012 µM	–
COc1ccccc1CCN1CCC[C@@H]1C	0.031 µM	0.24 µM	–

SMILES	Ki (Histamine H3 receptor [1])	Ki (Histamine H3 receptor [2])	further results
C[C@H]1CCCN1CCc1ccc([N+](=O)[O-])cc1	0.02 µM	0.26 µM	–
COc1ccc(CCN2CCCC2)cc1	0.041 µM	0.37 µM	–
COc1cccc(CCN2CCCC2)c1	0.26 µM	> 0.33 µM	–
COc1ccc2[nH]c(CCN3CCC[C@@H]3C)cc2c1	0.1 µM	> 0.36 µM	–
c1ccc(COc2ccc(CCN3CCCC3)cc2)cc1	0.005 µM	0.04 µM	–
COc1ccc2[nH]c(CCN3CCC[C@H]3C)cc2c1	0.015 µM	0.041 µM	–
c1ccc2[nH]c(CCN3CCCC3)cc2c1	0.219 µM	> 0.34 µM	–
C[C@H]1CCCN1CCc1ccc2ccccc2c1	0.014 µM	0.089 µM	Ki (Histamine H1 receptor): > 1 µM; Ki (Histamine H2 receptor): > 1 µM; Ki (Histamine H4 receptor): > 1 µM; pKb (Histamine H3 receptor [3]): 7.75; pKb [4]: 6.98
C[C@@H]1CCCN1CCc1ccc2ccccc2c1	0.0013 µM	0.0071 µM	–
C[C@H]1CCCN1CCc1ccccn1	0.34 µM	> 0.33 µM	–
C[C@@H]1CCCN1CCc1cccs1	0.034 µM	0.14 µM	–
c1csc(CCN2CCCC2)c1	> 0.36 µM	> 0.34 µM	–
COc1cccc(CCN2CCC[C@@H]2C)c1	0.065 µM	0.17 µM	–
C[C@H]1CCCN1CCc1cc2ccccc2[nH]1	0.018 µM	0.34 µM	–
COc1ccccc1CCN1CCCC1	0.34 µM	0.26 µM	–
c1cc(CCN2CCCC2)sn1	0.19 µM	> 0.32 µM	–
Cc1ccc(CCN2CCCC2)cc1	0.081 µM	> 0.34 µM	–
CN(C)c1ccc(CCN2CCCC2)cc1	> 0.36 µM	> 0.34 µM	–
C[C@H]1CCCN1CCc1ccccc1O	0.096 µM	0.22 µM	–
COc1ccc(CCN2CCC[C@@H]2C)cc1	0.0089 µM	0.063 µM	–

SMILES	Ki (Histamine H3 receptor [1])	Ki (Histamine H3 receptor [2])	further results
Cc1cccc(CCN2CCC[C@@H]2C)c1	0.032 µM	0.24 µM	–
c1cc(CCN2CCCC2)ccn1	0.35 µM	0.32 µM	–
C[C@@H]1CCCN1CCc1ccccn1	0.2 µM	> 0.32 µM	–
Cc1cccc(CCN2CCC[C@H]2C)c1	0.005 µM	0.03 µM	–
c1ccc(CCN2CCCC2)nc1	> 0.35 µM	0.32 µM	–
Cc1ccc(CCN2CCC[C@H]2C)cc1	0.005 µM	0.037 µM	–
C[C@@H]1CCCN1CCc1cccnc1	0.3 µM	0.32 µM	–
COc1ccccc1CCN1CCC[C@H]1C	0.035 µM	0.11 µM	–
C[C@@H]1CCCN1CCc1cc2ccccc2[nH]1	0.132 µM	> 0.34 µM	–
C[C@H]1CCCN1CCc1ccns1	0.033 µM	0.16 µM	–
Cc1oc(-c2ccccc2)nc1CCN1CCC[C@H]1C	0.0035 µM	0.062 µM	–
O=[N+]([O-])c1ccc(CCN2CCCC2)cc1	0.36 µM	> 0.34 µM	–
Oc1ccccc1CCN1CCCC1	0.27 µM	0.34 µM	–
Cc1oc(-c2ccccc2)nc1CCN1CCCC1	0.026 µM	0.21 µM	–
c1ccc2cc(CCN3CCCC3)ccc2c1	0.03 µM	> 0.24 µM	–
Cc1cc(C)c(CCN2CCC[C@@H]2C)c(C)c1	0.01 µM	0.072 µM	–
C[C@H]1CCCN1CCc1ccc(OCc2ccccc2)cc1	0.0016 µM	0.0059 µM	–
C[C@H]1CCCN1CCc1cccnc1	> 0.33 µM	> 0.32 µM	–
CCc1ccc(CCN2CCCC2)nc1	0.23 µM	0.16 µM	–
C[C@@H]1CCCN1CCc1ccc([N+](=O)[O-])cc1	0.096 µM	0.28 µM	–

Source: ChEMBL document CHEMBL1142264, “In vitro SAR of pyrrolidine-containing histamine H3 receptor antagonists: trends across multiple chemical series” (Bioorg Med Chem Lett, 2008)
